Active and inactive are the calls of the source. The calls are words filed in the database; no cut-off is given here.
Columns and labels:
[1] = test system: Erythrocyte; experiment: Antihemolytic activity against hypotonic hemolysis in Wistar rat erythrocytes after 10 mins; assay type: functional, cell-based
Method in brief: (§1)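 Blood was taken by puncture from urethane-anaesthetized (1.2 g/kg) Wistar rats and heparinised. After centrifugation, plasma and leukocyte layer were removed and cells were resuspended in 154 mM NaCl/10 mM phosphate buffer pH 7.0. The suspension was added to drug dilutions in hypotonic NaCl/phosphate buffer pH 7.0 (NaCl 63–67 mM for 50% haemolysis) and held 10 min at room temperature. It was then spun, and supernatant haemoglobin was read at 540 nm. Run in duplicate; expressed as relative haemolysis.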

[2] = test system: Sciatic nerve; experiment: Inhibition of amplitude of compound action potential in isolated Wistar rat sciatic nerve at 0.1 to 3 uM after 15 mins by electrophysiology assay; assay type: functional, tissue-based
Method in brief: (§2)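 Sciatic nerve bundles 3–4 cm long came from adult Wistar rats (200–400 g). Drugs in Tyrode's solution were applied cumulatively (0.100–3.00 µM) at 1 mL/min flow, with at least 15 min contact each. Blockade was taken as percentage decrement in compound action potential amplitude versus control. Solvent was at most 0.05% v/v.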

[3] = Antihemolytic activity against hypotonic hemolysis in Wistar rat erythrocytes at 100 uM after 10 mins relative to control; assay type: functional, Erythrocyte; method in brief: as §1
[4] = Toxicity in isolated Wistar rat sciatic nerve assessed as axonal damage by LDH assay; assay type: tissue-based; conditions: ex_vivo
Method in brief: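 Neuronal damage in isolated Wistar rat sciatic nerve bundles was gauged from LDH activity leaked into the incubation medium over time, following the Bergmeyer method.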

[5] = test system: Sciatic nerve; experiment: Inhibition of amplitude of compound action potential in isolated Wistar rat sciatic nerve after 15 mins by electrophysiology assay; assay type: functional, tissue-based; method in brief: as §2
[6] = test system: Erythrocyte; experiment: Antihemolytic activity against hypotonic hemolysis in Wistar rat erythrocytes at 0.3 to 1 uM after 10 mins; assay type: functional, cell-based; method in brief: as §1
[7] = test system: Erythrocyte; experiment: Antihemolytic activity against hypotonic hemolysis in Wistar rat erythrocytes at 0.1 to 30 uM after 10 mins; assay type: functional, cell-based; method in brief: as §1
[8] = test system: Erythrocyte; experiment: Antihemolytic activity against hypotonic hemolysis in Wistar rat erythrocytes at 0.1 to 100 uM after 10 mins; assay type: functional, cell-based; method in brief: as §1
[9] = test system: Erythrocyte; experiment: Antihemolytic activity against hypotonic hemolysis in Wistar rat erythrocytes at 0.1 to 1 uM after 10 mins; assay type: functional, cell-based; method in brief: as §1
[10] = test system: Erythrocyte; experiment: Antihemolytic activity against hypotonic hemolysis in Wistar rat erythrocytes at 100 uM after 10 mins relative to sucrase; assay type: functional, cell-based; method in brief: as §1

| Structure (SMILES) | inhibition [2] | Ratio [3] | Activity [4] | inhibition [5] | Activity [6] | also measured |
| --- | --- | --- | --- | --- | --- | --- |
| CCCCOc1cc(C(=O)NCCN(CC)CC)c2ccccc2n1 [DIBUCAINE] | Active | 0.421 |  |  |  | Activity [1]: Dose-dependent effect |
| COc1ccc2c(=O)c3cc(C(=O)N[C@@H](C)c4ccc(C)cc4)ccc3oc2c1 |  | 0.967 | Non-toxic | Dose-dependent effect | Active |  |
| O=c1c2ccccc2oc2ccccc12 [XANTHONE] |  | 0.686 |  |  |  | Activity [7]: inactive |
| OC[C@H]1O[C@@](CO)(O[C@H]2O[C@H](CO)[C@@H](O)[C@H](O)[C@H]2O)[C@@H](O)[C@@H]1O | inactive |  |  |  |  | Activity [8]: Active |
| COc1ccc2c(=O)c3cc(C(=O)N[C@H](CO)C(C)C)ccc3oc2c1 |  |  | Non-toxic | Dose-dependent effect |  | Activity [9]: Active; Activity [10]: Active |
| COc1ccc2c(=O)c3cc(C(=O)N[C@H](CO)CC(C)C)ccc3oc2c1 |  |  | Non-toxic | Dose-dependent effect | Active |  |
